Compound activity from PubChem.
A selection: hits, their analogues and other compounds. The true share with any hit is near 1.9%.
ADAM17 inh – inhibits human ADAM17; P78536; inhibition, % at 6.95 µM; hit rate 0.83% among 370,000; recombinant ADAM17, EDANS/DABCYL FRET peptide cleavage;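 active = inhibition above the mean of compounds lying between control limits plus 3 SD, set per campaign, cut at about 8.5% in these data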
ADAM10 inh – ADAM10 inhibition, QFRET primary screen | recombinant ADAM10, EDANS/DABCYL FRET peptide cleavage, 3 h | inhibition, % at 7 µM | hit rate 0.62% among 370,000;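 active = inhibition above a per-campaign cutoff equal to the mean of compounds falling between control-based bounds plus 3 SD, cut at about 20% in these data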
SENP1 inh – SENP1 (human) catalytic domain inhibition | Q9P0U3 | recombinant SENP1 catalytic domain, CyPet-SUMO1-YPet FRET cleavage | inhibition, % at 10 µM | hit rate 0.21% among 360,000 | AID 624204;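 active = inhibition at least 30% at 10 µM, raw YFP signal under a set limit, fluorescence ratio 0.5 to 1.5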
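Compound: 10 µM single point, 0.5% DMSO; Test system: hSENP1 catalytic domain, recombinant; Timing: 50 min reaction at room temperature; Technique: FRET, CFP and YFP emission; Control set: no-enzyme wells low, DMSO-plus-enzyme wells high control.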
FAS TE block – inhibitors of human fatty acid synthase thioesterase domain. recombinant FAS-TE, OMFH fluorogenic substrate, fluorescence endpoint. P49327. hit rate 0.67% among 360,000. inhibition, % at 15 µM. AID 602261;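 active = compounds whose normalised, plate-corrected inhibition of enzyme fluorescence in the single-dose primary screen is 50% or more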
ADAM10 ctr – inhibits human ADAM10 in ADAM17 exosite counter-screen; shares compounds with ADAM17 inh; recombinant ADAM10, EDANS/DABCYL FRET peptide cleavage, 3 h; inhibition, % at 6.95 µM; hit rate 47% among 2,900; AID 743256;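 active = mean inhibition over the triplicate runs exceeds the activity threshold set in the earlier primary screen, cut at about 20% in these data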
ADAM17 confirm – confirmation of inhibitors of human ADAM17; shares compounds with ADAM17 inh; recombinant ADAM17, EDANS/DABCYL QFRET peptide cleavage; inhibition, % at 6.95 µM; hit rate 65% among 2,900; AID 743257;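 active = mean inhibition across replicates above the hit cutoff set in the primary screen, cut at about 8.5% in these data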
Each line names hits and unclear results; the compound was inactive in the other large screens (follow-up assays come after a bar, where shown); ! = not active in a repeat.

Cc1cc(SCC(=O)c2ccc(O)c(O)c2)n2nc(C)c(-c3ccccc3)c2n1	ADAM17 inh 9.9 | ADAM10 ctr inactive | ADAM17 confirm 14
CC1CN(C(=O)COc2ncnc3ccccc23)CC(C)O1 (configuration not stated)	ADAM17 inh 9.7 | ADAM10 ctr inactive | ADAM17 confirm inactive
CCOC(=O)/C(=N\Nc1ccc(Cl)cc1)c1csc(Nc2ccccc2)n1	none
CC(=O)N1N=C(c2cccc(Cl)c2)OC1c1cccc([N+](=O)[O-])c1 (configuration not stated)	none
COc1ccc(-n2c(SCC(=O)Nc3ccccc3-c3ccccc3)nnc2-c2ccccn2)cc1	none (no result: SENP1 inh, FAS TE block)
O=C(CSc1nnnn1Cc1ccccc1)NC1CCCCC1	none
O=C(Nc1ccc(Oc2ccc(NC(=O)c3ccco3)c(NC(=O)c3ccco3)c2)cc1)c1ccco1	none
Cc1ccc(S(=O)(=O)N(CC(=O)Nc2cccc(N(C)S(C)(=O)=O)c2)c2ccc(Cl)c(Cl)c2)cc1	ADAM17 inh 13.0, ADAM10 inh 24.6 | ADAM10 ctr 39.4 | ADAM17 confirm 22.4
NC(=O)[C@H]1CC2(CC(c3cccc(NC(=O)COc4ccc(Cl)cc4)c3)=NO2)CN1C(=O)c1ccccc1C(=O)c1ccccc1 (some centres not stated)	ADAM17 inh 8.7 | ADAM10 ctr 24 | ADAM17 confirm 15
COC(=O)C1=C(C)N(Cc2ccc(C(F)(F)F)cc2)C(=NCc2ccc(C(F)(F)F)cc2)NC1c1ccccc1C(F)(F)F (configuration not stated)	none (no result: SENP1 inh, FAS TE block)
C/C(=N\N=C1\NC(=O)CC(C(=O)O)S1)c1cccs1 (configuration not stated)	none
Cc1cc(C)cc(NC(=O)c2ccc(Cn3nc(C)c(Cl)c3C)o2)c1	ADAM17 inh 9.8 | ADAM10 ctr 21 | ADAM17 confirm 9.5
O=C(NC(=S)NNC(=O)c1ccccc1O)c1ccco1	none
COc1cc2c(cc1NC(=O)CSc1nnc(-c3ccccc3C)n1Cc1ccco1)oc1ccccc12	ADAM17 inh 10 (no result: SENP1 inh, FAS TE block) | ADAM10 ctr 22 | ADAM17 confirm 15
CC(C)(C)c1ccc(OCCC(=O)OCC(=O)NC(=O)NC2CCCC2)cc1	ADAM17 inh 17 | ADAM10 ctr 28 | ADAM17 confirm 13
CCCCCC(=O)N1CC2(CC(c3cccc(NC(=O)CC(c4ccccc4)c4ccccc4)c3)=NO2)C[C@@H]1C(N)=O (some centres not stated)	ADAM17 inh 9.6 | ADAM10 ctr 29 | ADAM17 confirm 18
CCOC(=O)CC[C@@H]1CC[C@]2(CCCN(C(=O)C3CCCC3)C2)O1	none (no result: SENP1 inh, FAS TE block)
COCC(C)n1c(SCC(=O)NC(=O)NCc2ccccc2)nc2ccccc2c1=O (configuration not stated)	ADAM17 inh 10 | ADAM10 ctr inactive | ADAM17 confirm inactive
O=C1N[C@H](Cc2ccccc2)COC(=O)[C@H](Cc2ccc(F)cc2)CC/C=C/C[C@H]1CC(=O)N(CCO)Cc1ccccc1	ADAM17 inh 8.7 | ADAM10 ctr 21 | ADAM17 confirm 11
O=C(N/N=C/c1ccc(N2CCOCC2)c([N+](=O)[O-])c1)c1ccc(F)cc1	none
Cc1noc(C)c1C(=O)OCC(=O)Nc1ccccc1Oc1ccccc1	ADAM17 inh 8.7 | ADAM10 ctr inactive | ADAM17 confirm 11
NC(=NCCc1c[nH]c2ccccc12)NS(=O)(=O)c1ccc(F)cc1	none
O=C1N[C@@H](c2ccccc2)COC(=O)[C@@H](Cc2ccc(F)cc2)CC/C=C/C[C@@H]1CC(=O)N(CCO)Cc1ccccc1	ADAM17 inh 10, ADAM10 inh 27 | ADAM10 ctr 31 | ADAM17 confirm 15
O=C(N/N=C/c1ccc(N2CCCC2)c([N+](=O)[O-])c1)c1cccnc1	ADAM17 inh 9.0 | ADAM10 ctr 21 | ADAM17 confirm 12
CCOC(=O)/C(=N/Nc1ccccc1)c1csc(Nc2ccccc2)n1	ADAM17 inh 11.1 | ADAM10 ctr inactive | ADAM17 confirm inactive
O=C(Nc1nn(Cc2ccc(Cl)cc2)cc1Br)c1ccc(COc2ccccc2Cl)o1	ADAM17 inh 10.1 | ADAM10 ctr 33.1 | ADAM17 confirm 18.1
C(=N\Nc1nc(Nc2ccccc2)nc(N2CCOCC2)n1)/c1c[nH]c2ccccc12	ADAM17 inh 9.2 (no result: SENP1 inh, FAS TE block) | ADAM10 ctr inactive | ADAM17 confirm 10.9
CCOC(=O)C1=C(C)NC(C)=C(C(=O)OCC)C1c1ccc([N+](=O)[O-])s1	ADAM17 inh 9.2! | ADAM10 ctr 24 | ADAM17 confirm 12
COC(=O)/C=C1/S/C(=N/NC(=O)c2ccc(OC)cc2)NC1=O	none
Cc1cc(SCC(=O)Nc2cccc(S(=O)(=O)NC3=NCCCCC3)c2)c(C)cc1Br	ADAM17 inh 11 | ADAM10 ctr 28 | ADAM17 confirm 18
COc1cc(NC(=O)C/C(C)=N/NC(=O)Cc2ccccc2)c(OC)cc1Cl	ADAM17 inh 11 | ADAM10 ctr inactive | ADAM17 confirm 11
COc1ccc(NC(=O)C(OC(=O)c2ccc([N+](=O)[O-])o2)c2ccccc2)cc1Cl (configuration not stated)	ADAM17 inh 9.8 | ADAM10 ctr 25 | ADAM17 confirm 12
NC(=NCCc1c[nH]c2ccccc12)NS(=O)(=O)c1ccc2ccccc2c1	ADAM17 inh 9.9 | ADAM10 ctr inactive | ADAM17 confirm 9.4
O=C(NC1=NCCS1)c1ccc(Cl)c(S(=O)(=O)N2CCc3ccccc32)c1	ADAM17 inh 9.4 | ADAM10 ctr inactive | ADAM17 confirm inactive
OC(c1cccc(F)c1)c1ncc(-c2ccc(C(F)(F)F)cc2)[nH]1 (configuration not stated)	none
Cc1cccc(-c2cccc3c4c([nH]c23)[C@@H]2C[C@H]3[C@@H](CN2CC4)[C@H](C)ON3C)c1	none (no result: SENP1 inh, FAS TE block)
Cc1ccc(-c2nc3ncccn3c2NC(=O)Nc2ccc(F)cc2)cc1	none (no result: SENP1 inh, FAS TE block)
Cc1ccc(NC(=S)NNC(=S)Nc2cccc(C(F)(F)F)c2)cc1	none
Cc1cc(N/N=C/c2c(O)ccc3ccccc23)nc(-c2ccccc2O)n1	ADAM17 inh 9.2 | ADAM10 ctr inactive | ADAM17 confirm inactive
Nn1c(SCC(=O)Nc2ccc(OCc3ccccc3)cc2)nnc1-c1cc(-c2ccccc2)n[nH]1	none (no result: SENP1 inh, FAS TE block)
CCCCn1c(N)c(N(CC)C(=O)c2ccc(N3CCCC3=O)cc2)c(=O)[nH]c1=O	none
COc1ccc(CCNC(=O)CSc2nc(N)c(C#N)c(-c3cccs3)c2C#N)cc1OC	ADAM17 inh 8.9 | ADAM10 ctr inactive | ADAM17 confirm inactive
C/C(=N\NC(=O)c1c(Br)c(C)nn1C)c1ccc(NC(=O)C(C)Oc2ccc(Cl)cc2C)cc1 (configuration not stated)	ADAM17 inh 9.1 | ADAM10 ctr inactive | ADAM17 confirm inactive
